Experimental data reported in ChEMBL document CHEMBL1122552, “Synthesis and biological evaluation of 6-amino-1H-pyrrolo[3,2-c]pyridin-4(5H)-one (3,7-dideazaguanine)” (1984).
In brackets after ≈: the same amount, converted by molar mass.

Legend:
AA6 = test: Ability to inhibit growth of AA-6 cells (a mutant cell line resistant to 8-azaadenine and lacks […]) was determined; format: functional; details: Cricetulus griseus
Method in brief: (§1)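 Clonogenic growth assay: log-phase cells trypsinized, diluted in McCoy's 5A with dialyzed fetal calf serum, about 200 cells per dish. Cells were grown at 0.5–3000 μM for 7 days at 37.5 °C in humidified CO2, then fixed in 10% formaldehyde and stained with 0.1% crystal violet. The minimum inhibitory concentration is the lowest tested concentration giving clones of fewer than 50 cells.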

CHO = test: Ability to inhibit growth of CHO cells was determined; format: functional; details: Cricetulus griseus; method in brief: as §1
Human alphaherpesvirus 1 = test: The minimum inhibitory concentration required to reduce HSV-1(KOS) induced cytopathogenicity in primary rabbit kidney cells by 50%; format: functional
Method in brief: (§2)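 Inhibition of virus-induced cytopathogenicity in primary rabbit kidney cells. The minimal inhibitory concentration (μg/mL) is the one reducing cytopathogenicity by 50%, scored when cytopathogenicity was complete in virus-infected untreated controls. Minimal cytotoxic concentration was taken as the one causing microscopically detectable change in cell morphology; 400 μg/mL was the highest concentration tested.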

Human alphaherpesvirus 2 = test: The minimum inhibitory concentration required to reduce HSV-2 (G) induced cytopathogenicity in primary rabbit kidney cells by 50%; format: functional; method in brief: as §2
[1] = Ability to inhibit growth of TG-1 cells (a mutant cell line resistant to 6-thioguanine and lacks hypoxanthine-guanine phosphoribosyltransferase) was determined
Mus musculus [2] = test: Effect on mice inoculated with P388 Lymphocytic leukemia, was studied. Compound dose is 100 mg/kg (Exp-1)Average animal body weight change of test group minus that of control animals.; format: functional
Method in brief: (§3)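 Experiment 1: P388 cells (10^6) implanted ip in CDF1 mice, 6 per group, 30 untreated controls. Dosing in saline, ip, on days 1-5, starting 24 h after implant. Reported value is the mean body weight change of the treated group minus that of the controls, in g.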

Mus musculus [3] = test: Effect on mice inoculated with P388 Lymphocytic leukemia, was studied. Compound dose is 200 mg/kg (Exp-1)Average animal body weight change of test group minus that of control animals.; format: functional; method in brief: as §3
Mus musculus [4] = test: Effect on mice inoculated with P388 Lymphocytic leukemia, was studied. Compound dose is 400 mg/kg (Exp-1)Average animal body weight change of test group minus that of control animals; format: functional
Mus musculus [5] = test: Effect on mice inoculated with P388 Lymphocytic leukemia, was studied. Compound dose is 50 mg/kg (Exp-1)Average animal body weight change of test group minus that of control animals.; format: functional; method in brief: as §3
Mus musculus [6] = test: Compound was evaluated for median life span after tumor implantation at a dose of 400 mg/kg; format: functional
Method in brief: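 P388 leukemia cells (10^6) implanted ip in groups of 6 BDF1 mice, with 30 untreated controls. Therapy began 24 h later: compound in saline given ip on days 1-5. Recorded median life span in days after implant, T/C %, and body-weight change of treated minus control animals.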

Mus musculus [7] = test: Compound was evaluated for median life span after tumor implantation at a dose of 50 mg/kg; format: functional
Method in brief: (§4)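 P388 leukemia cells (10^6) implanted ip in groups of 6 CDF1 mice, with 30 untreated controls. Therapy began 24 h later: compound in saline given ip on days 1-5. Recorded median life span in days after implant, T/C %, and body-weight change of treated minus control animals.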

Mus musculus [8] = test: Compound was evaluated for median life span after tumor implantation at a dose of 100 mg/kg; format: functional; method in brief: as §4
Mus musculus [9] = test: Compound was evaluated for median life span after tumor implantation at a dose of 200 mg/kg; format: functional; method in brief: as §4
Mus musculus [10] = test: Compound was evaluated for value at a dose of 100 mg/kg; format: functional
Method in brief: (§5)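 Experiment 1: 10^6 P388 cells implanted ip in groups of 6 CDF1 mice, with 30 untreated controls. Therapy began 24 h later: saline solution given ip on days 1-5. Value is T/C, %, of median life span (days postimplant) against untreated controls.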

Mus musculus [11] = test: Compound was evaluated for value at a dose of 200 mg/kg; format: functional; method in brief: as §5
Mus musculus [12] = test: Compound was evaluated for value at a dose of 400 mg/kg; format: functional
Method in brief: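 Experiment 2: 10^6 P388 cells implanted ip in groups of 6 BDF1 mice, with 30 untreated controls. Therapy began 24 h later: saline solution given ip on days 1-5. Value is T/C, %, of median life span (days postimplant) against untreated controls.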

[13] = tested on: Vesicular stomatitis virus; test: The minimum inhibitory concentration required to reduce VSV induced cytopathogenicity in primary rabbit kidney cells by 50%; format: functional
Coxsackievirus = test: The minimum inhibitory concentration required to reduce Coxsackie virus type B4 induced cytopathogenicity in primary rabbit kidney cells by 50%; format: functional
Mus musculus [14] = test: Compound was evaluated for value at a dose of 50 mg/kg; format: functional; method in brief: as §5

Nc1cc2[nH]cnc2c(=O)[nH]1 [DEZAGUANINE]
MIC (AA6): 500 µM (≈ 75.1 µg/mL)
MIC (CHO): 10 µM (≈ 1.5 µg/mL)
MIC (Human alphaherpesvirus 1): 4 µg/mL (≈ 26.6 µM)
MIC (Human alphaherpesvirus 2): 150 µg/mL (≈ 999 µM)
MIC [1]: 1500 µM (≈ 225 µg/mL)

Nc1cc2[nH]ccc2c(O)n1
MIC (AA6): 1000 µM (≈ 149 µg/mL)
MIC (CHO): 1000 µM (≈ 149 µg/mL)
MIC (Human alphaherpesvirus 1): > 400 µg/mL
MIC (Human alphaherpesvirus 2): > 400 µg/mL
Activity (Mus musculus [2]): -0.6 g
Activity (Mus musculus [3]): -1.6 g
Activity (Mus musculus [4]): -0.7 g
Activity (Mus musculus [5]): -0.2 g
Median life span (Mus musculus [6]): 16.3 days
Median life span (Mus musculus [7]): 11.7 days
Median life span (Mus musculus [8]): 12.3 days
Median life span (Mus musculus [9]): 12.4 days
T/C (Mus musculus [10]): 113%
T/C (Mus musculus [11]): 114%
T/C (Mus musculus [12]): 126%
MIC [13]: > 400 µg/mL
MIC (Coxsackievirus): > 400 µg/mL
T/C (Mus musculus [14]): 108%
MIC [1]: 1000 µM (≈ 149 µg/mL)

NC(=O)c1ncn([C@@H]2O[C@H](CO)[C@@H](O)[C@H]2O)n1 [RIBAVIRIN]
MIC (Human alphaherpesvirus 1): > 400 µg/mL
MIC (Human alphaherpesvirus 2): > 400 µg/mL

Nc1ncnc2c1ncn2C[C@H](O)CO [(S)-DHPA]
MIC (Human alphaherpesvirus 1): > 400 µg/mL
MIC (Human alphaherpesvirus 2): > 400 µg/mL
